Test results: ChEMBL document CHEMBL1165969, “Synthesis and cytotoxicity of novel indirubin-5-carboxamides” (Bioorg Med Chem, 2010)

Legend:
[1] = target: Platelet-derived growth factor receptor alpha (Homo sapiens) (UniProt P16234); test: Inhibition of PDGFRalpha assessed as residual activity at 1 uM after 80 mins by microplate scintillation counting
[2] = target: RAF proto-oncogene serine/threonine-protein kinase (Homo sapiens) (UniProt P04049); test: Inhibition of RAF1 assessed as residual activity at 10 uM after 80 mins by microplate scintillation counting
Procedure, shortened: (§1)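 Kinase profiling was outsourced to a contract laboratory as a panel of 30 protein kinases. Each compound was tested at two concentrations, and residual kinase activity was recorded.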

[3] = target: Ribosomal protein S6 kinase beta-1 (Homo sapiens) (UniProt P23443); test: Inhibition of p70S6K1 assessed as residual activity at 10 uM after 80 mins by microplate scintillation counting; procedure, shortened: as §1
[4] = target: Ribosomal protein S6 kinase beta-1 (Homo sapiens) (UniProt P23443); test: Inhibition of p70S6K1 assessed as residual activity at 1 uM after 80 mins by microplate scintillation counting; procedure, shortened: as §1
[5] = target: Proto-oncogene tyrosine-protein kinase Src (Homo sapiens) (UniProt P12931); test: Inhibition of SRC assessed as residual activity at 10 uM after 80 mins by microplate scintillation counting; procedure, shortened: as §1
[6] = target: Proto-oncogene tyrosine-protein kinase Src (Homo sapiens) (UniProt P12931); test: Inhibition of SRC assessed as residual activity at 1 uM after 80 mins by microplate scintillation counting; procedure, shortened: as §1
[7] = target: Vascular endothelial growth factor receptor 2 (Homo sapiens) (UniProt P35968); test: Inhibition of VEGFR2 assessed as residual activity at 10 uM after 80 mins by microplate scintillation counting; procedure, shortened: as §1
[8] = target: Vascular endothelial growth factor receptor 2 (Homo sapiens) (UniProt P35968); test: Inhibition of VEGFR2 assessed as residual activity at 1 uM after 80 mins by microplate scintillation counting; procedure, shortened: as §1
[9] = target: Vascular endothelial growth factor receptor 3 (Homo sapiens) (UniProt P35916); test: Inhibition of VEGFR3 assessed as residual activity at 10 uM after 80 mins by microplate scintillation counting; procedure, shortened: as §1
[10] = target: Vascular endothelial growth factor receptor 3 (Homo sapiens) (UniProt P35916); test: Inhibition of VEGFR3 assessed as residual activity at 1 uM after 80 mins by microplate scintillation counting; procedure, shortened: as §1
[11] = target: Aurora kinase A (Homo sapiens) (UniProt O14965); test: Inhibition of Aurora A assessed as residual activity at 1 uM after 80 mins by microplate scintillation counting
[12] = target: Aurora kinase B (Homo sapiens) (UniProt Q96GD4); test: Inhibition of Aurora B assessed as residual activity at 10 uM after 80 mins by microplate scintillation counting
[13] = target: Aurora kinase B (Homo sapiens) (UniProt Q96GD4); test: Inhibition of Aurora B assessed as residual activity at 1 uM after 80 mins by microplate scintillation counting
[14] = target: Aurora kinase C (Homo sapiens) (UniProt Q9UQB9); test: Inhibition of Aurora C assessed as residual activity at 10 uM after 80 mins by microplate scintillation counting
[15] = target: Serine/threonine-protein kinase B-raf (Homo sapiens) (UniProt P15056); test: Inhibition of B-Raf assessed as residual activity at 1 uM after 80 mins by microplate scintillation counting
[16] = target: T1, Cyclin-dependent kinase 2/cyclin A (Homo sapiens) (UniProt P24941+P20248+P78396); test: Inhibition of CDK2/Cyclin A assessed as residual activity at 10 uM after 80 mins by microplate scintillation counting; assay type: protein-complex assay
[17] = target: T1, Cyclin-dependent kinase 2/cyclin A (Homo sapiens); test: Inhibition of CDK2/Cyclin A assessed as residual activity at 1 uM after 80 mins by microplate scintillation counting; assay type: protein-complex assay
[18] = target: Cyclin-dependent kinase 4/cyclin D1 (Homo sapiens) (UniProt P11802+P24385); test: Inhibition of CDK4/Cyclin D1 assessed as residual activity at 1 uM after 80 mins by microplate scintillation counting; assay type: protein-complex assay
[19] = target: Cyclin-dependent kinase 5/CDK5 activator 1 (Homo sapiens) (UniProt Q00535+Q15078); test: Inhibition of CDK5/p35 assessed as residual activity at 1 uM after 80 mins by microplate scintillation counting; assay type: protein-complex assay
[20] = target: Serine/threonine-protein kinase Chk1 (Homo sapiens) (UniProt O14757); test: Inhibition of CHK1 assessed as residual activity at 10 uM after 80 mins by microplate scintillation counting
[21] = target: Serine/threonine-protein kinase Chk2 (Homo sapiens) (UniProt O96017); test: Inhibition of CHK2 assessed as residual activity at 10 uM after 80 mins by microplate scintillation counting
[22] = target: Serine/threonine-protein kinase Chk2 (Homo sapiens) (UniProt O96017); test: Inhibition of CHK2 assessed as residual activity at 1 uM after 80 mins by microplate scintillation counting
[23] = target: Epidermal growth factor receptor (Homo sapiens) (UniProt P00533); test: Inhibition of EGFR assessed as residual activity at 1 uM after 80 mins by microplate scintillation counting
[24] = target: Receptor tyrosine-protein kinase erbB-2 (Homo sapiens) (UniProt P04626); test: Inhibition of ERBB2 assessed as residual activity at 10 uM after 80 mins by microplate scintillation counting
[25] = target: Focal adhesion kinase 1 (Homo sapiens) (UniProt Q05397); test: Inhibition of FAK assessed as residual activity at 1 uM after 80 mins by microplate scintillation counting
[26] = target: Fibroblast growth factor receptor 1 (Homo sapiens) (UniProt P11362); test: Inhibition of FGFR1 assessed as residual activity at 10 uM after 80 mins by microplate scintillation counting
[27] = target: Fibroblast growth factor receptor 1 (Homo sapiens) (UniProt P11362); test: Inhibition of FGFR1 assessed as residual activity at 1 uM after 80 mins by microplate scintillation counting
[28] = target: Tyrosine-protein kinase Fgr (Homo sapiens) (UniProt P09769); test: Inhibition of FGR assessed as residual activity at 1 uM after 80 mins by microplate scintillation counting
[29] = target: Receptor-type tyrosine-protein kinase FLT3 (Homo sapiens) (UniProt P36888); test: Inhibition of FLT3 assessed as residual activity at 10 uM after 80 mins by microplate scintillation counting
[30] = target: Receptor-type tyrosine-protein kinase FLT3 (Homo sapiens) (UniProt P36888); test: Inhibition of FLT3 assessed as residual activity at 1 uM after 80 mins by microplate scintillation counting
[31] = target: T2, Glycogen synthase kinase-3 beta (Homo sapiens, UniProt P49841); test: Inhibition of GSK3-beta assessed as residual activity at 1 uM after 80 mins by microplate scintillation counting
[32] = target: Insulin-like growth factor 1 receptor (Homo sapiens) (UniProt P08069); test: Inhibition of IGF1R assessed as residual activity at 10 uM after 80 mins by microplate scintillation counting
[33] = target: Insulin-like growth factor 1 receptor (Homo sapiens) (UniProt P08069); test: Inhibition of IGF1R assessed as residual activity at 1 uM after 80 mins by microplate scintillation counting
[34] = target: Tyrosine-protein kinase JAK2 (Homo sapiens) (UniProt O60674); test: Inhibition of JAK2 assessed as residual activity at 10 uM after 80 mins by microplate scintillation counting
[35] = target: Mast/stem cell growth factor receptor Kit (Homo sapiens) (UniProt P10721); test: Inhibition of KIT assessed as residual activity at 10 uM after 80 mins by microplate scintillation counting
[36] = target: Mast/stem cell growth factor receptor Kit (Homo sapiens) (UniProt P10721); test: Inhibition of KIT assessed as residual activity at 1 uM after 80 mins by microplate scintillation counting
[37] = target: Muscle, skeletal receptor tyrosine-protein kinase (Homo sapiens) (UniProt O15146); test: Inhibition of MUSK assessed as residual activity at 10 uM after 80 mins by microplate scintillation counting
[38] = target: T2, Glycogen synthase kinase-3 beta; test: Inhibition of GSK3-beta assessed as inhibition of [33Pi] incorporation after 80 mins by microplate scintillation counting

Fibroblast growth factor receptor 1 (Homo sapiens), sequence (P11362 22-822 limits assumed): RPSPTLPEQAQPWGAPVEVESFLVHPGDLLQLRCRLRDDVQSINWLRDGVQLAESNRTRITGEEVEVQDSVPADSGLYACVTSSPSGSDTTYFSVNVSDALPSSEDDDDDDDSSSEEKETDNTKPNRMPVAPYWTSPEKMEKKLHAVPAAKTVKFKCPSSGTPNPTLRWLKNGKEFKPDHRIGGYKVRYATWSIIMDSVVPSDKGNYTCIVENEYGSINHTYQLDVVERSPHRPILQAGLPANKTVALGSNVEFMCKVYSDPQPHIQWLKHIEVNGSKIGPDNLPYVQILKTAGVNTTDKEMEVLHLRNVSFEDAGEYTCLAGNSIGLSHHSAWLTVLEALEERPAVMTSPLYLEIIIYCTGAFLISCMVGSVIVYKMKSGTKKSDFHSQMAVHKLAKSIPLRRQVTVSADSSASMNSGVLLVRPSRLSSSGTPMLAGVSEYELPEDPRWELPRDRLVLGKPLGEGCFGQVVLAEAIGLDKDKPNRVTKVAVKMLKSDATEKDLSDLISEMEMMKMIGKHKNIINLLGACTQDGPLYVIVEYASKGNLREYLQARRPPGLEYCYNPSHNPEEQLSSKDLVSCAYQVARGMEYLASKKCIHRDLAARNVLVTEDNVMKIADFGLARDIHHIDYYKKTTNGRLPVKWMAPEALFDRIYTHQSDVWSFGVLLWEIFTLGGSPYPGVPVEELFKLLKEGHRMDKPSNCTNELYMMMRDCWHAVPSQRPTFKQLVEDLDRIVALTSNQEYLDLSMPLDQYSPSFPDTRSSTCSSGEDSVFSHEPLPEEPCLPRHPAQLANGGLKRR
Insulin-like growth factor 1 receptor (Homo sapiens), sequence (P08069 31-736 limits assumed): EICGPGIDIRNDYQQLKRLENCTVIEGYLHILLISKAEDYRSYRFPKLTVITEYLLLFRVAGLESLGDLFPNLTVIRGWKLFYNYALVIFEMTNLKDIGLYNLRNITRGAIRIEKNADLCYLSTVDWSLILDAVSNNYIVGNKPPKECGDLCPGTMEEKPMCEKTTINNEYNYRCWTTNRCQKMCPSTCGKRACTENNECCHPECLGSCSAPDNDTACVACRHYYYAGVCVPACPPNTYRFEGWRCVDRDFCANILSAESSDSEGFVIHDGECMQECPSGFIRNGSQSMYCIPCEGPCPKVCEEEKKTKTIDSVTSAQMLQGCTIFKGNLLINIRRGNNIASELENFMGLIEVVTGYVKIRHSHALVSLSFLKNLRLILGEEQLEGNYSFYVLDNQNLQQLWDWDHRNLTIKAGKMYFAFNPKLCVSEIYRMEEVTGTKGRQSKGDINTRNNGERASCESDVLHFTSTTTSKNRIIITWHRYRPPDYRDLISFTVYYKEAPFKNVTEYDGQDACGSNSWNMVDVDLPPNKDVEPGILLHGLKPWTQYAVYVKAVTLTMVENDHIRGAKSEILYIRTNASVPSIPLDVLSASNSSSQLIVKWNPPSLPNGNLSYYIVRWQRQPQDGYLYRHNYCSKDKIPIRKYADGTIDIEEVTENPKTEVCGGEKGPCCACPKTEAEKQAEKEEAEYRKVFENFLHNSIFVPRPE
Insulin-like growth factor 1 receptor (Homo sapiens), sequence (P08069 741-1367 limits assumed): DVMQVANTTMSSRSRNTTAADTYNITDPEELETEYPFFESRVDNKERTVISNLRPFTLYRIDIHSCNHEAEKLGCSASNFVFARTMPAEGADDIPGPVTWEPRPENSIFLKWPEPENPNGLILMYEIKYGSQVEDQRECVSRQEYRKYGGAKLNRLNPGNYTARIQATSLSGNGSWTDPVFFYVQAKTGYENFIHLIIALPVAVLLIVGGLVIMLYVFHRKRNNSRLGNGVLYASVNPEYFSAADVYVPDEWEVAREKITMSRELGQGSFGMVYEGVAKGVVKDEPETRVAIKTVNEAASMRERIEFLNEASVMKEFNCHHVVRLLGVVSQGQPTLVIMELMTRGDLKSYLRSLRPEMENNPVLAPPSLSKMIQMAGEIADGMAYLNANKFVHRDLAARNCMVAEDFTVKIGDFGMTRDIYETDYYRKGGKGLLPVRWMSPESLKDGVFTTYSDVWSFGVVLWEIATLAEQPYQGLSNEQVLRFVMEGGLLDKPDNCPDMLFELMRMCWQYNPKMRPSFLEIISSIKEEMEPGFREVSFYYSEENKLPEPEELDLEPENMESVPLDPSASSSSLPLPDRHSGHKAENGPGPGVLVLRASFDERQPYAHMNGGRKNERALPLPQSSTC
Vascular endothelial growth factor receptor 2 (Homo sapiens), sequence (P35968 whole entry): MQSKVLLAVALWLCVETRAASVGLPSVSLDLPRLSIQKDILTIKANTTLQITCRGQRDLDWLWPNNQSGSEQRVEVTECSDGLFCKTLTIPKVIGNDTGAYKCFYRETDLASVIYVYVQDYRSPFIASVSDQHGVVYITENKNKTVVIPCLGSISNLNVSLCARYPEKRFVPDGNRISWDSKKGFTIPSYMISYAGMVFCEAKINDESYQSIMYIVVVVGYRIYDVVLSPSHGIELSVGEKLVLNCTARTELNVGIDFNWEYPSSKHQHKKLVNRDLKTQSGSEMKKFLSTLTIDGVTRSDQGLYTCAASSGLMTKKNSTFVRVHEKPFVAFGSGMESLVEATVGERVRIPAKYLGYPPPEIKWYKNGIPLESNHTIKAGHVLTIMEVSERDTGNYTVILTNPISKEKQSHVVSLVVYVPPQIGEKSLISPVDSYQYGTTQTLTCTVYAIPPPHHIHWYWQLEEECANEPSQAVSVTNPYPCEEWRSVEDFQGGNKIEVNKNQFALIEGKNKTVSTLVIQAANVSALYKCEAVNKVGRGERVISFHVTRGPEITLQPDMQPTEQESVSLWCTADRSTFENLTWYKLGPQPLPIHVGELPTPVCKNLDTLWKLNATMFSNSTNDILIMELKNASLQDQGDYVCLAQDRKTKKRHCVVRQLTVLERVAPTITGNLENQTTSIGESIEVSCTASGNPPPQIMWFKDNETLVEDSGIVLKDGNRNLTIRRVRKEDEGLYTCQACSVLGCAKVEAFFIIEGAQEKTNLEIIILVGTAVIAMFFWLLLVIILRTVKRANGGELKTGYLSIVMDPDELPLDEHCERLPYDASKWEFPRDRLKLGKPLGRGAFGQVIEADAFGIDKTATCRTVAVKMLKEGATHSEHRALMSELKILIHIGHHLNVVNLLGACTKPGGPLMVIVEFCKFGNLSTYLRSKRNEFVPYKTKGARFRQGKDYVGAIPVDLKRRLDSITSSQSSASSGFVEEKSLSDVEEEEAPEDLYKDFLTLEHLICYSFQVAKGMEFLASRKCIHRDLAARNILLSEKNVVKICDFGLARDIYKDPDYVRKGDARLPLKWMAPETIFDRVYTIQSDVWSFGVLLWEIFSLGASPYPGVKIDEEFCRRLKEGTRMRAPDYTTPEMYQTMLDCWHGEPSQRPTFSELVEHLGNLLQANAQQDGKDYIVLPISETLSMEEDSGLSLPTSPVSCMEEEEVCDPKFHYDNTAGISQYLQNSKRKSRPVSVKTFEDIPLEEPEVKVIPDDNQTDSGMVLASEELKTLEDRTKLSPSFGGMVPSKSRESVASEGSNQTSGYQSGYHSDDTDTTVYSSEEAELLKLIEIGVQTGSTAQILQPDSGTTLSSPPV
Receptor-type tyrosine-protein kinase FLT3 (Homo sapiens), sequence (P36888 whole entry): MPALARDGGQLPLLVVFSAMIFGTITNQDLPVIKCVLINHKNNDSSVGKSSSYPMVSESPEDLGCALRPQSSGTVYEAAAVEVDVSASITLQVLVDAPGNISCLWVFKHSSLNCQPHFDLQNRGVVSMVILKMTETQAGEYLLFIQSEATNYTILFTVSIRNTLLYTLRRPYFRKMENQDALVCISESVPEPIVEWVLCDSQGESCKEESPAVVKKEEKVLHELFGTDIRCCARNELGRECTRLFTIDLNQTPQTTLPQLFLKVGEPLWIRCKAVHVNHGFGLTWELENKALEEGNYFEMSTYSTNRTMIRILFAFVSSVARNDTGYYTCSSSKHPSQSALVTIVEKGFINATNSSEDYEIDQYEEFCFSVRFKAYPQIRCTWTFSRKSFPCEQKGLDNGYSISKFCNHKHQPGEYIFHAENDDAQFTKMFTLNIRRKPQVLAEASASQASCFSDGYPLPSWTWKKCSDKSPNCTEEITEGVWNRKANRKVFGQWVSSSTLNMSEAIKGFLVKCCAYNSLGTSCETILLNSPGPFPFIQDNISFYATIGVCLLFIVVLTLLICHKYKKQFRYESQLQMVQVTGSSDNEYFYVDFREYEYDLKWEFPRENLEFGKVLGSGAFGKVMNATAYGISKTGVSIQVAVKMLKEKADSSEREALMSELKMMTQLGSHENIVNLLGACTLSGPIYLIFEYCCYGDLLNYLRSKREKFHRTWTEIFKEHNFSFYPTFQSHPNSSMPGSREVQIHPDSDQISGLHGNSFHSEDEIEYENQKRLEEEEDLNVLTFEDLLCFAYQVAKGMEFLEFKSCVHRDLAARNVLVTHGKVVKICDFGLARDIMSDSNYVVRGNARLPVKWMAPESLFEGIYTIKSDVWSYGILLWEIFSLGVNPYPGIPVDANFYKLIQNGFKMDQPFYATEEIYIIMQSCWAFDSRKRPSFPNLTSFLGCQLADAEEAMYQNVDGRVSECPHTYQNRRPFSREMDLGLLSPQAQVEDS
Serine/threonine-protein kinase Chk2 (Homo sapiens), sequence (O96017 whole entry): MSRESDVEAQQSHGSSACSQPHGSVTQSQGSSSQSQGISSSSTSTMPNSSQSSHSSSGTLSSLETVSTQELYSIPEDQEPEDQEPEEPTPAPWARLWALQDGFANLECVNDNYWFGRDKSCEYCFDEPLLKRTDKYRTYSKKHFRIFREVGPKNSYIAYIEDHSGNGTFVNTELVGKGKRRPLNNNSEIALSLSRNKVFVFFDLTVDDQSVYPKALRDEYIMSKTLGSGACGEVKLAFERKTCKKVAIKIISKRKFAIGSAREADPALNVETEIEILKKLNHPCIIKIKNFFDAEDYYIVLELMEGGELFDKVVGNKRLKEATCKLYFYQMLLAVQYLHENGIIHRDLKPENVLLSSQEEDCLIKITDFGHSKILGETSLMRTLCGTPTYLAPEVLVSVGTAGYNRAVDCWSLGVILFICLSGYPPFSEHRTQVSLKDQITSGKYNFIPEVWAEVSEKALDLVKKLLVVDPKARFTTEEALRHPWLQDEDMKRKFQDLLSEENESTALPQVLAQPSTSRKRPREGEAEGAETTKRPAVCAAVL

SMILES: CN1CCN(c2ccc(NC(=O)c3ccc4c(c3)/C(=C3/Nc5ccccc5C3=O)C(=O)N4)cc2)CC1
- Activity [1]: 94%
- Activity [2]: 53%
- Activity [3]: 48%
- Activity [4]: 94%
- Activity [5]: 271%
- Activity [6]: 132%
- Activity [7]: 65%
- Activity [8]: 100%
- Activity [9]: 37%
- Activity [10]: 99%
- Activity [11]: 86%
- Activity [12]: 73%
- Activity [13]: 98%
- Activity [14]: 92%
- Activity [15]: 103%
- Activity [16]: 20%
- Activity [17]: 60%
- Activity [18]: 64%
- Activity [19]: 53%
- Activity [20]: 45%
- Activity [21]: 69%
- Activity [22]: 90%
- Activity [23]: 99%
- Activity [24]: 40%
- Activity [25]: 103%
- Activity [26]: 83%
- Activity [27]: 88%
- Activity [28]: 99%
- Activity [29]: 11%
- Activity [30]: 67%
- Activity [31]: 27%
- Activity [32]: 103%
- Activity [33]: 102%
- Activity [34]: 48%
- Activity [35]: 129%
- Activity [36]: 98%
- Activity [37]: 31%
- IC50 [38]: 100 nM
